Our source for the Activity and inhibition values is ChEMBL document CHEMBL3797120, “Identification of 1,2,3-triazole derivatives that protect pancreatic β cells against endoplasmic reticulum stress-mediated dysfunction and death through the inhibition of C/EBP-homologous protein expression” (Bioorg Med Chem, 2016).

The structures appear in SMILES notation. Activity calls are given as the source filed them. No cut-off for these calls is given here.

Data set [1] is described as follows: Effect on 20 mM glucose-stimulated insulin secretion in rat INS-1 cells preincubated for 24 hrs followed by glucose addition and subsequent incubation for 45 mins by ELISA. The conditions noted are these: ins1, 0.75 h. In kind it is ADME, cell-based. In short, it runs like this:
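INS-1 cells seeded at 1 × 10⁵/well and treated 24 h with compounds (with or without Tm). They were washed in Krebs-HEPES buffer pH 7.4 with 1% BSA, preincubated 1 h in 2.5 mM glucose, then stimulated 45 min with 2.5 or 20 mM glucose. Secreted insulin was measured by ELISA and normalized to Bradford total protein. The index is 20 mM/2.5 mM secretion from triplicate wells.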
A general note: An ELISA detects its analyte on a solid surface through an enzyme-linked reagent.

The target in data set [2] is DNA damage-inducible transcript 3 protein (Rattus norvegicus) (UniProt Q62857). Nature of the data set: Inhibition of endoplasmic reticulum stress-induced CHOP activity in tunicamycin-treated rat INS-1 cells assessed as DNA fragmentation at 20 uM after 24 hrs by TUNEL assay (reference value: 15%). Set-up: scale not given: the % may be the effect or the level left. In kind it is cell-based. The conditions noted are these: INS1. In short, it runs like this: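 INS-1 cells seeded at 4 × 10⁴/well and treated 24 h with Tm 0.1 μg/ml plus 20 μM compound. Cells were fixed in 4% PFA, permeabilized, TUNEL-stained 1 h at 37°C, counterstained with DAPI, and imaged by high-content imaging. TUNEL+ percentage is mean ± SD of five images.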

A short description of data set [3]: Effect on growth rate of rat INS-1 cells at 2.5 to 10 uM after 72 hrs by CellTiter-Glo assay relative to control. Particulars: ins1, 72 h. The format is cell-based. In short, it runs like this: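 INS-1 cells grown with compound alone (no stressor) and viability/growth read by CellTiter-Glo, compared with DMSO-treated cells.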
Background: ATP-based viability assays read luminescence as a measure of living cells.

The nature of data set [4]: Cytoprotective activity against endoplasmic reticulum stress-induced cell death in tunicamycin-treated CHOP knock out C57BL/6 mouse primary pancreatic islet beta cells assessed as DNA fragmentation at 10 uM after 24 hrs by TUNEL assay (reference value: 18.7%). In kind it is functional. In short, it runs like this:
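Primary islet cells isolated from CHOP−/− knockout mice (age-matched males), cultured in CMRL-1066 with 10% FBS, treated with compound (10 μM) plus tunicamycin (1 μg/ml) for 24 h. Cells fixed in 4% paraformaldehyde, permeabilized with 0.1% Triton X-100 in 0.1% sodium citrate, TUNEL stained (1 h, 37°C), co-stained for insulin and DAPI; % TUNEL+ insulin+ cells counted, five wells, islets from 3 mice.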

In data set [5] the target is DNA damage-inducible transcript 3 protein (Mus musculus) (UniProt P35639). Nature of the data set: Inhibition of endoplasmic reticulum stress-induced CHOP activity in mouse BetaTC6 cells assessed as decrease in tunicamycin-induced cell death by measuring cell viability at 2.5 to 20 uM after 72 hrs by CellTiter-Glo assay. In kind it is cell-based. Particulars: Beta-TC6. In short, it runs like this: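 βTC6 mouse insulinoma cells (DMEM, 15% FBS) seeded at 3 × 10³/well and treated 72 h with Tm 0.25 μg/ml plus DMSO or compound. Viability measured by CellTiter-Glo and expressed as fold change versus Tm alone = 1. Means ± SD of triplicates.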

Data set [6] in a line: Inhibition of endoplasmic reticulum stress-mediated upregulation of CHOP mRNA expression in tunicamycin-treated rat INS-1 cells after 2 to 8 hrs by qRT-PCR method. The format is functional, cell-based. Particulars: INS1. In short, it runs like this:
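INS-1 cells seeded at 4 × 10⁵/well and treated with Tm 0.1 μg/ml plus compound, either for 8 h at indicated concentrations or for indicated times at 10 μM. CHOP mRNA was measured by qRT-PCR with rat primers, normalized to rat cyclophilin A, and reported as fold change.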
On the technique in general: In qPCR the cycle at which signal appears reflects the starting amount.

Chain of DNA damage-inducible transcript 3 protein (Mus musculus) (P35639 whole entry): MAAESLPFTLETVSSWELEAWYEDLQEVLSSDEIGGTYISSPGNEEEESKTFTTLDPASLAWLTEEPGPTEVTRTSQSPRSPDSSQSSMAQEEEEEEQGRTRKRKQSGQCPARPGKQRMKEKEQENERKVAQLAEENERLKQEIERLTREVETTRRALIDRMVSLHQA
Chain of DNA damage-inducible transcript 3 protein (Rattus norvegicus) (Q62857 whole entry, the tested form may be a part): as the sequence (P35639 whole entry) above, with T9A, L10F, T70A, R74S, E97D, P111A, P114A, Q142L counted along it

For the compound `CCc1ccc(-n2nnc(C(=O)Nc3cccc(F)c3)c2C)cc1`, the Activity result in data set [1] is “Non-toxic”; in data set [2], 1.5%; in data set [3], “Non-toxic”; in data set [4], 14.6%. In data set [5], the inhibition entry was “Active”. Besides, the inhibition result in data set [6] was “Dose-dependent effect”.
